Measurements published in ChEMBL document CHEMBL3352664 (Bioorg Med Chem, 2014).
Activity calls are given as the source filed them. No cut-off for these calls is given here.

Columns and labels:
[1] = Selectivity index, ratio of CC50 for african green monkey Vero cells to IC50 for chloroquine-sensitive Plasmodium falciparum; type: functional
Plasmodium falciparum [2] = assay: Resistance index, ratio of IC50 for chloroquine-resistant Plasmodium falciparum K1 to IC50 for chloroquine-sensitive Plasmodium falciparum 3D7; type: functional
Summary of the method: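 Resistance index computed as IC50 (K1) / IC50 (3D7). Both IC50s come from the 72 h SYBR Green I fluorescence assay on P. falciparum-infected erythrocytes, run with two-fold serial dilutions in duplicate wells.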

Plasmodium falciparum [3] = assay: Antiplasmodial activity against chloroquine-resistant Plasmodium falciparum K1 by Malaria SYBR Green I-nucleic acid staining based fluorescence assay; type: functional, organism-based
Summary of the method: (§1)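 SYBR Green I fluorescence assay (MSF). DMSO stock at 5 mg/mL, two-fold serial dilutions in RPMI-1640-FBS, tested in duplicate wells. Parasitized erythrocytes (0.8% parasitaemia, 1.0% cell suspension) incubated 72 h at 37 °C under 5% CO2. Lysis buffer with SYBR Green I added, 1 h at 37 °C. Fluorescence read at 485/530 nm.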

[4] = Binding affinity to hematin in 40% aqueous DMSO and 20 mM HEPES buffer at pH 7.5 at 25 degC
Heme = assay: Binding affinity to heme assessed as inhibition of 1-oleoyl-rac-glycerol-induced beta-hematin polymerization by UV spectrophotometry
Plasmodium falciparum [5] = assay: Antiplasmodial activity against chloroquine-sensitive Plasmodium falciparum 3D7 by Malaria SYBR Green I-nucleic acid staining based fluorescence assay; type: functional, organism-based; summary of the method: as §1
Plasmodium yoelii [6] = assay: Antimalarial activity against chloroquine-resistant Plasmodium yoelii N-67infected in Swiss Albino mouse assessed as suppression of parasitemia at 100 mg/kg, po once daily for 4 days measured on day 4 post infection; type: functional; conditions: N-67, 96 h
Summary of the method: (§2)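 P. yoelii N-67 (innately CQ-resistant) infection in Swiss albino mice (22 ± 2 g), 1 × 10^6 parasitized RBC on day 0. Groups of five dosed orally once daily from day 0, 100 mg/kg/day as aqueous suspension with a few drops of Tween 80. Parasitaemia read from thin blood smears every four days. % suppression uses the group mean vs untreated controls. Survival and cure (no parasitaemia) tracked to day 28.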

Plasmodium yoelii [7] = assay: Antimalarial activity against chloroquine-resistant Plasmodium yoelii N-67infected in Swiss Albino mouse assessed as mouse cured on day 28 at 100 mg/kg, po once daily for 4 days measured on day 4 post infection; type: functional, organism-based; design: dose 100 mg/kg; summary of the method: as §2
Plasmodium yoelii [8] = assay: Antimalarial activity against chloroquine-resistant Plasmodium yoelii N-67infected in Swiss Albino mouse assessed as mouse survival on day 28 at 100 mg/kg, po once daily for 4 days measured on day 4 post infection; type: functional, organism-based; design: dose 100 mg/kg; summary of the method: as §2
Plasmodium yoelii [9] = assay: Antimalarial activity against chloroquine-resistant Plasmodium yoelii N-67infected in Swiss Albino mouse assessed as suppression of parasitemia at 100 mg/kg, po once daily for 7 days measured on day 4 post infection; type: functional; summary of the method: as §2
Plasmodium yoelii [10] = assay: Antimalarial activity against chloroquine-resistant Plasmodium yoelii N-67infected in Swiss Albino mouse assessed as mouse survival on day 28 at 100 mg/kg, po once daily for 7 days measured on day 4 post infection; type: functional, organism-based; design: dose 100 mg/kg; summary of the method: as §2
Plasmodium yoelii [11] = assay: Antimalarial activity against chloroquine-resistant Plasmodium yoelii N-67infected in Swiss Albino mouse assessed as mouse cured on day 28 at 100 mg/kg, po once daily for 7 days measured on day 4 post infection; type: functional, organism-based; design: dose 100 mg/kg; summary of the method: as §2
Plasmodium yoelii [12] = assay: Antimalarial activity against chloroquine-resistant Plasmodium yoelii N-67infected in Swiss Albino mouse assessed as suppression of parasitemia at 20 mg/kg, po once daily for 4 days measured on day 4 post infection; type: functional; conditions: N-67, 96 h
Summary of the method: (§3)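 Reference arm in the N-67 P. yoelii Swiss albino mouse model. 1 × 10^6 parasitized RBC given on day 0, five mice per group, oral dosing once daily. Parasitaemia from thin blood smears every four days; % suppression from the group mean vs untreated controls. Survival and cure (no parasitaemia) followed to day 28.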

Plasmodium yoelii [13] = assay: Antimalarial activity against chloroquine-resistant Plasmodium yoelii N-67infected in Swiss Albino mouse assessed as mouse cured on day 28 at 20 mg/kg, po once daily for 4 days measured on day 4 post infection; type: functional, organism-based; design: dose 20 mg/kg; summary of the method: as §3
Plasmodium yoelii [14] = assay: Antimalarial activity against chloroquine-resistant Plasmodium yoelii N-67infected in Swiss Albino mouse assessed as mouse survival on day 28 at 20 mg/kg, po once daily for 4 days measured on day 4 post infection; type: functional, organism-based; design: dose 20 mg/kg; summary of the method: as §3

Row | Structure (SMILES) | Selectivity Index [1] | Ratio IC50 (Plasmodium falciparum [2]) | IC50 (Plasmodium falciparum [3]) | log K [4] | IC50 (Heme) | IC50 (Plasmodium falciparum [5]) | inhibition in vivo at 100 mg/kg (Plasmodium yoelii [6]) | Activity (Plasmodium yoelii [7]) | Activity (Plasmodium yoelii [8]) | inhibition in vivo at 100 mg/kg (Plasmodium yoelii [9]) | Activity (Plasmodium yoelii [10]) | Activity (Plasmodium yoelii [11]) | inhibition in vivo at 20 mg/kg (Plasmodium yoelii [12]) | Activity (Plasmodium yoelii [13]) | Activity (Plasmodium yoelii [14])
1 | C[C@@H](CCCN1CCOCC1)Nc1ccnc2cc(Cl)ccc12 | 19256 | 4.05 | 56.8 nM | 6 | 190000 nM | 14 nM | 99.6% | inactive | Active |  |  |  |  |  | 
2 | CCCCCCCCN(CCCCCCCC)CCC[C@H](C)Nc1ccnc2cc(Cl)ccc12 | 103.94 | 0.084 | 7.95 nM | 5.58 | 200000 nM | 94.8 nM |  |  |  | 14.5% | inactive | inactive |  |  | 
3 | C[C@H](CCCN1CCCC1)Nc1ccnc2cc(Cl)ccc12 | 14140 | 12.23 | 125 nM | 6.02 | 140000 nM | 10.2 nM |  |  |  | 100% | inactive | inactive |  |  | 
4 | CCN(CC)CCC[C@@H](C)Nc1ccnc2cc(Cl)ccc12 [(R)-CHLOROQUINE] |  |  |  |  |  |  |  |  |  | 100% |  | inactive |  |  | 
5 | CCN(C)CCC[C@@H](C)Nc1ccnc2cc(Cl)ccc12 | 15838 | 36.92 | 287 nM | 3.63 | 140000 nM | 7.78 nM |  |  |  |  |  |  |  |  | 
6 | C[C@@H](CCCNC(C)(C)C)Nc1ccnc2cc(Cl)ccc12 | 7100 | >47.43 | > 1560 nM | 5.04 | 150000 nM | 33 nM |  |  |  |  |  |  |  |  | 
7 | CCN(CC)CCC[C@H](C)Nc1ccnc2cc(Cl)ccc12 |  |  |  |  |  |  |  |  |  | 100% |  | inactive |  |  | 
8 | C[C@H](CCCN1CCN(C)CC1)Nc1ccnc2cc(Cl)ccc12 | 18245 | 15.2 | 105 nM | 5.53 | 180000 nM | 6.92 nM |  |  |  | 100% | Active |  |  |  | 
9 | C[C@@H](CCCN1CCCC1)Nc1ccnc2cc(Cl)ccc12 | 1469 | 3.83 | 60.4 nM | 5.19 | 180000 nM | 15.8 nM |  |  |  | 100% |  | inactive |  |  | 
10 | C[C@@H](CCCN1CCN(C)CC1)Nc1ccnc2cc(Cl)ccc12 | 14744 | 1.53 | 21.8 nM | 4.73 | 140000 nM | 14.2 nM |  |  |  | 100% | Active |  |  |  | 
11 | C[C@@H](CCCN(C)C)Nc1ccnc2cc(Cl)ccc12 | 12483 | 20.88 | 358 nM | 4.95 | 150000 nM | 17.1 nM |  |  |  |  |  |  |  |  | 
12 | CCN(CC)CCCC(C)Nc1ccnc2cc(Cl)ccc12 (racemic) [CHLOROQUINE] |  |  |  |  |  |  |  |  |  |  |  |  | 99% | inactive | Active
13 | CCCCCCCCN(CCCCCCCC)CCC[C@@H](C)Nc1ccnc2cc(Cl)ccc12 | 44.28 | 1.6 | 126 nM | 5.02 | 190000 nM | 78.6 nM |  |  |  | 9.5% | inactive | inactive |  |  | 
14 | C[C@H](CCCN(C)C)Nc1ccnc2cc(Cl)ccc12 | 28483 | 33.74 | 202 nM | 5.77 | 190000 nM | 6 nM |  |  |  |  |  |  |  |  | 
15 | C[C@@H](CCCN1CCCCC1)Nc1ccnc2cc(Cl)ccc12 | 20154 | 8.09 | 121 nM | 5.4 | 150000 nM | 14.9 nM |  |  |  |  |  |  |  |  | 
16 | C[C@H](CCCNC(C)(C)C)Nc1ccnc2cc(Cl)ccc12 | 24459 | >335 | > 1560 nM | 5.71 | 170000 nM | 4.66 nM |  |  |  |  |  |  |  |  | 
17 | CCN(C)CCC[C@H](C)Nc1ccnc2cc(Cl)ccc12 | 26389 | 20.85 | 258 nM | 5.61 | 150000 nM | 12.4 nM |  |  |  |  |  |  |  |  | 
18 | C[C@H](CCCN1CCCCC1)Nc1ccnc2cc(Cl)ccc12 | 4257 | 10.13 | 536 nM | 7.19 | 130000 nM | 52.9 nM |  |  |  |  |  |  |  |  | 
19 | C[C@H](CCCN1CCOCC1)Nc1ccnc2cc(Cl)ccc12 | 4186 | 3.76 | 106 nM | 5.69 | 150000 nM | 28.1 nM |  |  |  |  |  |  |  |  | 
